Results as given in ChEMBL document CHEMBL4477213, “Discovery and Optimization of Quinazolinone-pyrrolopyrrolones as Potent and Orally Bioavailable Pan-Pim Kinase Inhibitors” (J Med Chem, 2016).
≈ marks a conversion by molar mass, not a printed value.

Experiments:
[1] = system: Mus musculus; experiment: In vivo inhibition of pan Pim in SCID-bg mouse xenografted with human KMS-12-BM cells assessed as phosphorylation of BAD peptide at Serine 112 residue at 10 mg/kg, po qd measured at 4 hrs post dose relative to control; format: functional; set-up: scale not given: the % may be the effect or the level left
[2] = system: KMS-12-BM; experiment: Antitumor activity against human KMS-12-BM cells xenografted in SCID-bg mouse assessed as tumor growth inhibition at 10 mg/kg, po qd measured twice per week; format: functional; details: read-out: TGI
[3] = system: Mus musculus; experiment: In vivo inhibition of pan Pim in SCID-bg mouse xenografted with human KMS-12-BM cells assessed as phosphorylation of BAD peptide at Serine 112 residue at 50 mg/kg, po qd measured at 1 hr post dose relative to control; format: functional; set-up: scale not given: the % may be the effect or the level left
[4] = Aqueous solubility of the compound in FaSIF at pH 6.8 after 1 hr by LC/MS analysis
[5] = system: Mus musculus; experiment: In vivo inhibition of pan Pim in SCID-bg mouse xenografted with human KMS-12-BM cells assessed as phosphorylation of BAD peptide at Serine 112 residue at 10 mg/kg, po qd measured at 8 hrs post dose relative to control; format: functional; set-up: scale not given: the % may be the effect or the level left
[6] = Oral bioavailability in rat at 5 mg/kg; format: ADME, organism-based; details: in vivo
[7] = system: Mus musculus; experiment: In vivo inhibition of pan Pim in SCID-bg mouse xenografted with human KMS-12-BM cells assessed as phosphorylation of BAD peptide at Serine 112 residue at 100 mg/kg, po qd measured at 1 hr post dose relative to control; format: functional; set-up: scale not given: the % may be the effect or the level left
[8] = Volume of distribution at steady state in rat at 2 mg/kg, iv or 5 mg/kg, po; format: ADME, organism-based; details: in vivo, read-out: Vdss
[9] = Oral bioavailability in dog; format: ADME, organism-based, Canis lupus familiaris; details: in vivo
[10] = Aqueous solubility of the compound in PBS at pH 7.4 after 1 hr by LC/MS analysis; format: physicochemical
Outline: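 The compound was dried down from DMSO and taken up in 1x PBS (pH 7.4) or FaSIF (pH 6.8). Samples were shaken 1 h, equilibrated at RT for 72 h, then centrifuged.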

[11] = system: KMS-12-BM; experiment: Antitumor activity against human KMS-12-BM cells xenografted in po dosed SCID-bg mouse assessed as tumor growth inhibition administered once daily measured twice per week; format: functional, organism-based
[12] = system: Mus musculus; experiment: In vivo inhibition of pan Pim in SCID-bg mouse xenografted with human KMS-12-BM cells assessed as phosphorylation of BAD peptide at Serine 112 residue at 100 mg/kg, po qd measured at 24 hrs post dose relative to control; format: functional; set-up: scale not given: the % may be the effect or the level left
[13] = Apparent permeability in pig LLC-PK1 cells; format: ADME, cell-based, Sus scrofa
[14] = system: Mus musculus; experiment: In vivo inhibition of pan Pim in SCID-bg mouse xenografted with human KMS-12-BM cells assessed as phosphorylation of BAD peptide at Serine 112 residue at 100 mg/kg, po qd measured at 12 hrs post dose relative to control; format: functional; set-up: scale not given: the % may be the effect or the level left
[15] = system: Mus musculus; experiment: In vivo inhibition of pan Pim in SCID-bg mouse xenografted with human KMS-12-BM cells assessed as phosphorylation of BAD peptide at Serine 112 residue at 100 mg/kg, po qd measured at 4 hrs post dose relative to control; format: functional; set-up: scale not given: the % may be the effect or the level left
[16] = target: Casein kinase II subunit alpha (Homo sapiens) (UniProt P68400); experiment: Inhibition of full length human CSNK2A1 expressed in mammalian system assessed as remaining enzyme activity at 1 uM by KINOMEScan assay relative to control
Casein kinase II subunit alpha (Homo sapiens), sequence (P68400 whole entry, looked up): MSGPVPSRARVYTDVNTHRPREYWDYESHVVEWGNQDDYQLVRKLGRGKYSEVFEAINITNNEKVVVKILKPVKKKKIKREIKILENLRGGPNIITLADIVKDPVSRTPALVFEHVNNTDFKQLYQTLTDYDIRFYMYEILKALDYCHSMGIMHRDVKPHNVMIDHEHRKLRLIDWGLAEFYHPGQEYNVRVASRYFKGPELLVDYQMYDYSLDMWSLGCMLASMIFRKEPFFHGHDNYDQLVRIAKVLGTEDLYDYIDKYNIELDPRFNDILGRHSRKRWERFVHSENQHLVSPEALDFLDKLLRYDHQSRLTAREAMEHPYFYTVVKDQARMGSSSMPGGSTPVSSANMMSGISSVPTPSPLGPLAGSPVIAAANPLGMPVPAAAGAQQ

[17] = system: Mus musculus; experiment: In vivo inhibition of pan Pim in SCID-bg mouse xenografted with human KMS-12-BM cells assessed as phosphorylation of BAD peptide at Serine 112 residue at 10 mg/kg, po qd measured at 24 hrs post dose relative to control; format: functional; set-up: scale not given: the % may be the effect or the level left
[18] = Volume of distribution at steady state in dog at 0.3 mg/kg, iv; format: ADME, organism-based, Canis lupus familiaris; details: in vivo, read-out: Vdss
[19] = target: T1, Mitogen-activated protein kinase 12 (Homo sapiens) (UniProt P53778); experiment: Inhibition of full length human p38-gamma expressed in bacterial system assessed as remaining enzyme activity at 1 uM by KINOMEScan assay relative to control
T1 sequence (whole entry): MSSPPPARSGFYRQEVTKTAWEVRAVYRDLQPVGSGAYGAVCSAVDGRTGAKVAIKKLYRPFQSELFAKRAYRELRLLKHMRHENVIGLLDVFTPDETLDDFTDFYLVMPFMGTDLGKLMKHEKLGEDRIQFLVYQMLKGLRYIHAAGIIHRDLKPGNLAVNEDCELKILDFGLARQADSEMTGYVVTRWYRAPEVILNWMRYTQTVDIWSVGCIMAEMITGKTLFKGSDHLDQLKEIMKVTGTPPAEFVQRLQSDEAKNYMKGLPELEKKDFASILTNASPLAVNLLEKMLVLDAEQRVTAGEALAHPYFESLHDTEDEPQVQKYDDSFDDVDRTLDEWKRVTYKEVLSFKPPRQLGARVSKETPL

[20] = target: Dual specificity protein kinase CLK4 (Homo sapiens) (UniProt Q9HAZ1); experiment: Inhibition of human CLK4 (135 to 481 residues) expressed in bacterial system assessed as remaining enzyme activity at 1 uM by KINOMEScan assay relative to control
Dual specificity protein kinase CLK4 (Homo sapiens), sequence (Q9HAZ1 whole entry, looked up, the tested form may be a part): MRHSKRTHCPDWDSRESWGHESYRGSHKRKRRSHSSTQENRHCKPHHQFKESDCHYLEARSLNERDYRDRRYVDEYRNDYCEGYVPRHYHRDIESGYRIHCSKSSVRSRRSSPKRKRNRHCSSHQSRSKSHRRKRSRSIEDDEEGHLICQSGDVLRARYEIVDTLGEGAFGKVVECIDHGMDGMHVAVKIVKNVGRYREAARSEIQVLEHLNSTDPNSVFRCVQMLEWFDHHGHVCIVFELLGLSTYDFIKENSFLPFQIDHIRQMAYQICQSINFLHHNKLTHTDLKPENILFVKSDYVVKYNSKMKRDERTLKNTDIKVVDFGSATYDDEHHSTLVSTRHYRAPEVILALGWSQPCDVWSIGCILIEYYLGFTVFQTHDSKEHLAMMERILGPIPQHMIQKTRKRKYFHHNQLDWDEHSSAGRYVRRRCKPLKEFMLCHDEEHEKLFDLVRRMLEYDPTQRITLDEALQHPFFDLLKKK

[21] = system: Mus musculus; experiment: In vivo inhibition of pan Pim in SCID-bg mouse xenografted with human KMS-12-BM cells assessed as phosphorylation of BAD peptide at Serine 112 residue at 25 mg/kg, po qd measured at 4 hrs post dose relative to control; format: functional; set-up: scale not given: the % may be the effect or the level left
[22] = system: Mus musculus; experiment: In vivo inhibition of pan Pim in SCID-bg mouse xenografted with human KMS-12-BM cells assessed as plasma concentration required for reduction of BAD peptide phosphorylation at Serine 112 residue at 10 to 100 mg/kg, po qd measured after 1 to 24 hrs post dose; format: functional, organism-based
[23] = system: Mus musculus; experiment: In vivo inhibition of pan Pim in SCID-bg mouse xenografted with human KMS-12-BM cells assessed as phosphorylation of BAD peptide at Serine 112 residue at 50 mg/kg, po qd measured at 24 hrs post dose relative to control; format: functional; set-up: scale not given: the % may be the effect or the level left
[24] = system: Mus musculus; experiment: In vivo inhibition of pan Pim in SCID-bg mouse xenografted with human KMS-12-BM cells assessed as phosphorylation of BAD peptide at Serine 112 residue at 25 mg/kg, po qd measured at 12 hrs post dose relative to control; format: functional; set-up: scale not given: the % may be the effect or the level left
[25] = system: KMS-12-BM; experiment: Antitumor activity against human KMS-12-BM cells xenografted in SCID-bg mouse assessed as tumor growth inhibition at 25 mg/kg, po qd measured twice per week; format: functional; details: read-out: TGI
[26] = Fraction unbound in mouse plasma; format: ADME, cell-free
[27] = system: Mus musculus; experiment: In vivo inhibition of pan Pim in SCID-bg mouse xenografted with human KMS-12-BM cells assessed as phosphorylation of BAD peptide at Serine 112 residue at 10 mg/kg, po qd measured at 12 hrs post dose relative to control; format: functional; set-up: scale not given: the % may be the effect or the level left
[28] = system: Mus musculus; experiment: In vivo inhibition of pan Pim in SCID-bg mouse xenografted with human KMS-12-BM cells assessed as phosphorylation of BAD peptide at Serine 112 residue at 50 mg/kg, po qd measured at 12 hrs post dose relative to control; format: functional; set-up: scale not given: the % may be the effect or the level left

## C[C@H]1NC(=O)c2cc(-c3cccc4c(=O)n(C)c(NC(C)(C)C)nc34)[nH]c21
[1]
  Activity: 50%
[2]
  inhibition in vivo at 10 mg/kg: 30%
[3]
  Activity: 61%
[4]
  solubility at 1 h: 104 µM (≈ 38 µg/mL)
[5]
  Activity: 41%
[6]
  bioavailability: 39%
[7]
  Activity: 61%
[8]
  Vd: 1.5 L/kg
[9]
  bioavailability: 44%
[10]
  solubility at 1 h: 60 µM (≈ 21.9 µg/mL)
[11]
  TGI: Dose-dependent effect
[12]
  Activity: 21%
[13]
  Papp: 440 nm/s
[14]
  Activity: 66%
[15]
  Activity: 63%
[16]
  Activity: 3.5%
[17]
  Activity: 0%
[18]
  Vd: 1 L/kg
[19]
  Activity: 0.9%
[20]
  Activity: 0.2%
[21]
  Activity: 60%
[22]
  EC50: 0.254 µM
[23]
  Activity: 10%
[24]
  Activity: 37%
[25]
  inhibition in vivo at 25 mg/kg: 65%
[26]
  Cp(f): 0.0214 µM
[27]
  Activity: 34%
[28]
  Activity: 65%
